Compound activity deposited in PubChem by several laboratories.
HSP90 inh: HSP90 refolding inhibition in rabbit reticulocyte lysate; luciferase refolding luminescence, 3 h; inhibition, % at 5.6 µM; 0.91% of 290,000 active;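 active = inhibition above the screen-wide mean plus 3 SD, computed separately per campaign, cut at about 16% in these data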;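 note: 0% = DMSO wells and 100% = 60 µM geldanamycin wells; inhibitors lower the luminescence because luciferase stays unfolded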
C8 TRAIL sens: caspase-8 TRAIL sensitization; NB7+C8 cells + TRAIL, ATPlite viability luminescence; inhibition (viability loss, TRAIL sensitization), % at 10 µM; 1% of 360,000 active; AID 624354;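 active = compounds causing at least 50% loss of cell viability in the single-dose screen, relative to plate controls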
STAT3 inh: reduces IL-6 driven STAT3 reporter signal. AID 862. 0.89% of 190,000 active. U3A cells, IL-6 STAT3-luciferase reporter, luminescence; host cell line lacks STAT1. inhibition, % at 5.5 µM;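 active = inhibition above the mean inhibition across all screened compounds plus 3 SD, cut at about 44% in these data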;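 note: 0% = DMSO only wells and 100% = 100 µM nifuroxazide control wells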
STAT3 activator: increases IL-6 driven STAT3 reporter signal; 0.91% of 190,000 active; activation (% of control), % at 5.6 µM; U3A cells, IL-6 STAT3-luciferase reporter, luminescence; 100% = signal with IL-6 EC80 alone;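 active = activation above the screen-wide mean of compound activation plus 3 SD, cut at about 130% in these data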;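 note: 0% = background luminescence of wells with medium and substrate only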
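Test system: STAT3-luciferase reporter U3A cells; Detection: reporter luminescence signal; Times: 1 h compound pre-exposure, 6 h IL-6 stimulation, 37 °C; Benchmarks: IL-6-only high control; Also added: IL-6 stimulus at 33 ng/mL final.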
STAT1 blocker: STAT1 signaling inhibition; NIH 3T3 STAT1-luciferase reporter, IFN-gamma, luminescence; inhibition, % at 5.5 µM; 0.35% of 200,000 active;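 active = inhibition above a set limit, the mean inhibition across all tested compounds plus 3 SD, cut at about 34% in these data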;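 note: 0% = IFN-gamma with DMSO and 100% = IFN-gamma with 300 µM nifuroxazide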
PPC-1+TRAIL kill: compounds killing PPC-1 cancer cells with TRAIL present (potentiator screen, no TRAIL-free arm). 0.41% of 220,000 active. PPC-1 cells + TRAIL, ATPLite viability luminescence. cell killing (% activity), % at 4 µM or 5 µM;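 active = cell killing above 50% in the first pass at 4 µM, then a duplicate retest at 5 µM averaging 50% or more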;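 note: plate controls were cells with TRAIL plus DMSO for no effect and medium-only wells lacking cells for full effect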
Starred values were filed as active, the others as inactive; nt = no result shown. In the library only some 2.3% were active in any assay of this set; here they are far more common.

SMILES | HSP90 inh | C8 TRAIL sens | STAT3 inh | STAT3 activator | STAT1 blocker | PPC-1+TRAIL kill
O=C(C1=C[C@@H](c2ccc(Br)cc2)C[C@@H](OCc2ccc(CO)cc2)O1)N1CCN(Cc2ccc3c(c2)OCO3)CC1 | 17* | 9 | nt | nt | 6 | 4
COc1ccc(C(=O)/C=C2\C(=O)Nc3ccc(Br)cc32)cc1 | nt | 59* | nt | nt | nt | nt
COc1ccc(-c2cc(C(=O)N3CCN(c4ncccn4)CC3)c3ccccc3n2)cc1 | nt | 64* | nt | nt | nt | nt
Cc1cc(C(=O)COC(=O)c2cccnc2Cl)c(C)n1C | nt | 64* | nt | nt | nt | nt
Cc1ccc(C(=O)O/N=C(\N)Cc2cccs2)c(Cl)c1 | 2 | 96* | nt | nt | nt | nt
O=c1c2[nH]c3ccc(F)cc3c2ncn1C1CCCCC1 | 4 | 51* | 13 | 96 | -12 | 14
CC1=NN(c2ccccc2)C(=O)/C1=C\c1cn(CCC#N)nc1-c1ccc(Cl)cc1 | 3 | -10 | -6 | 109 | -1 | 2
COC(=O)c1sccc1NC(=O)c1csc(C)c1 | 1 | -4 | -38 | 136* | -1 | -13
COc1nc(-c2ccccc2)nnc1-c1ccccc1 | -2 | 16 | -62 | 153* | -61 | 6
CCOc1ccc(NC(=S)Nc2ccc(C)c([N+](=O)[O-])c2)cc1 | 17* | 2 | 26 | 78 | 5 | -10
O=C(O)c1oc2ccccc2c1-n1cccc1 | 3 | -14 | 8 | 93 | -4 | -8
CN1/C(=C\C(=O)c2cccc([N+](=O)[O-])c2)Sc2ccccc21 | -3 | 19 | nt | nt | nt | nt
COc1ccc(CCNC(=O)Cc2ccc(Cl)cc2)cc1OC | -6 | 14 | nt | nt | nt | nt
COc1ccc(S(=O)(=O)N2CCN(CC(=O)Nc3ccc(F)c(F)c3)CC2)cc1 | -4 | -1 | 0 | 103 | -3 | 10
C=C(C)CSc1nnc2n(C)c(=O)c3c4c(sc3n12)CCC4 | 0 | 55* | 7 | 99 | 2 | 0
CCCCCC(=O)N/N=C/c1ccc(N(C)C)cc1 | -3 | -2 | -19 | 120 | -38 | 3
Cc1ccccc1CN1C(=O)c2ccccc2S1(=O)=O | 2 | -11 | nt | nt | nt | nt
N/C(=N\OC(=O)c1cccc2ccccc12)c1ccncc1 | -6 | 5 | nt | nt | nt | 18
NS(=O)(=O)c1ccc(CCNC(=S)NC2CCCC2)cc1 | 1 | -3 | -30 | 129 | -3 | -12
O=[N+]([O-])c1cccc(NC(=S)N2CCc3ccccc32)c1 | -6 | -9 | nt | nt | nt | nt
Cc1ccc(C(=O)N/C(=C\c2ccc(-c3cccc([N+](=O)[O-])c3)o2)C(=O)NC(C)(C)C)cc1 | -6 | 5 | -15 | 116 | -1 | 10
CCOc1ccc(-c2cc(C(=O)N/N=C/c3cccnc3)c3ccccc3n2)cc1 | 5 | 74* | nt | nt | nt | nt
O=C(NCCc1ccc(Cl)cc1)C1CCC(CNc2c(N3CCCCC3)c(=O)c2=O)CC1 (stereo not given) | 2 | 51* | -4 | 103 | 0 | -1
Cc1ccc(Cl)cc1N1CCN(C(=O)c2cc3c(=O)[nH]c4ccccc4c3n2C)CC1 | 1 | 48 | -2 | 105 | 2 | 50*
COc1ccc(-n2c(C)cc(C3=NNC(=NC4CC4)SC3)c2C)cc1 | 12 | 4 | 28 | 80 | 62* | 2
SMILES | HSP90 inh | C8 TRAIL sens | STAT3 inh | STAT3 activator | STAT1 blocker | PPC-1+TRAIL kill
O=C(N/N=C/c1ccc2c(c1)OCO2)c1cc(-c2ccc(F)cc2)nc2ccccc12 | -1 | -10 | 0 | 98 | 3 | 32
Cc1cc(-c2ccccc2)nc(N/N=C/c2ccc(O)cc2)n1 | nt | 77* | nt | nt | nt | nt
CCc1nnc(N/N=C/c2ccc(O)c(OC)c2)n1N | 0 | 21 | nt | nt | nt | nt
COC(=O)CC(=O)O[C@H]1C=C[C@@H](NC(=O)OC(C)(C)C)C1 | nt | -8 | nt | nt | nt | nt
CCCCCc1cc(=O)oc2c(C(CCN3CCCC3)c3cc(OC)c(OC)c(OC)c3)c(OC)cc(OC)c12 (stereo not given) | nt | 53* | nt | nt | nt | 11
c1ccc(CCNCCCOc2cccc3ccccc23)cc1 | -2 | 3 | nt | nt | nt | nt
O=C(Sc1cccc2cccnc12)c1ccc(F)cc1 | 5 | nt | 30 | 76 | -81 | 58*
COc1ccc(C(=O)NOCc2ccccc2)cc1 | nt | 56* | nt | nt | nt | nt
O=C(Nc1cccnc1)c1cc(S(=O)(=O)N2CCCCC2)c(Cl)cc1Cl | 0 | -7 | nt | nt | nt | nt
CN(C(=O)COC(=O)c1cnc(Cl)c(Cl)c1)C1CCS(=O)(=O)C1 (stereo not given) | 0 | 1 | 15 | 91 | 11 | 0
COc1cccc(C2C(C#N)=C(N)N(c3ncn[nH]3)C3=C2C(=O)CCC3)c1 (stereo not given) | 2 | -9 | 11 | 94 | 7 | 17
COc1ccc(NC(=O)CSc2ncnc3c2sc2ccccc23)c(OC)c1 | -1 | -11 | -2 | 101 | 0 | 18
CC(C)c1ccc(N=C2N=C(N)c3ccccc32)cc1 | -7 | 57* | nt | nt | nt | 40
Cc1cccc(NC(=O)C2CC(=O)N(Cc3ccccc3)C2)n1 (stereo not given) | nt | -9 | nt | nt | nt | nt
COC(=O)c1cc2c(=O)n3ccccc3nc2n(C(C)C)c1=N | 2 | nt | -39 | 136* | -4 | nt
CCOC(=O)c1ccc(NC(=O)c2nc(S(=O)(=O)Cc3ccccc3)ncc2Cl)cc1 | 3 | 78* | nt | nt | nt | nt
CS(=O)(=O)c1nc(-c2ccc(Br)cc2)cc(-c2ccccc2)c1C#N | -4 | 88* | 2 | 99 | -3 | 31
CN(C)c1ccc(C2NC(=O)c3ccccc3N2)cc1 (stereo not given) | 15 | 65* | nt | nt | nt | nt
COc1ccc(S(=O)(=O)Nc2cc(Sc3ncn[nH]3)c(O)c3ccccc23)cc1 | 76* | nt | -25 | 119 | 12 | 21
CC(C)c1ccc(NC(=O)Nc2nc(C(N)COCc3ccccc3)cs2)cc1 (stereo not given) | nt | 77* | nt | nt | nt | nt
Fc1ccc(C2c3[nH]c4ccccc4c3CCN2Cc2cccn2-c2ncccn2)cc1 (stereo not given) | 2 | 28 | -1 | 102 | 10 | nt
CCOC(=O)C(=Cc1ccc(-n2ccnc2)cc1)C(=O)OCC | 1 | 16 | 7 | 96 | -1 | 17
CN(C)C(=O)CN1C(=O)NC(c2ccccc2)(c2ccccc2)C1=O | 0 | -5 | nt | nt | nt | nt
COc1ccc(C(=O)c2c[nH]c3ccccc23)cc1 | 2 | 48* | -12 | 109 | -43 | 37
c1ccc(CNc2nc3ccccc3n3cnnc23)cc1 | 16* | -6 | 18 | 92 | 3 | 16
